Reference: ChEMBL document CHEMBL1135806, “Synthesis, biological evaluation, and quantitative structure-activity relationship analysis of new Schiff bases of hydroxysemicarbazide as potential antitumor agents” (J Med Chem, 2002)

These compounds were tested on L1210 (assay: Activity against lymphocytic murine leukemia cell line L1210 using MTS/PES microculture tetrazolium assay). Conditions: Mus musculus.
Type: functional, cell-based
Procedure, shortened: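 L1210 cells kept in RPMI-1640 with 10% FBS and penicillin/streptomycin, 37 °C, 5% CO2. Seeded at 1×10^5/mL. DMSO stocks diluted in medium to six concentrations, 2×10⁻³ to 1×10⁻⁸ M, in triplicate; final DMSO 1% at top dose, otherwise <0.25%. Incubated 65 h, then MTS/PES for 3 h, A490. Inhibition relative to DMSO control; IC50 by probit regression; repeated at least twice.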

IC50 | SMILES
399 µM | O=C(NO)N/N=C/c1cccc([N+](=O)[O-])c1
944 µM | CC(=O)Nc1ccc(/C=N/NC(=O)NO)cc1
317 µM | COc1ccc(/C=N/NC(=O)NO)cc1
5.4 µM | O=C(NO)N/N=C/c1c2ccccc2c(Cl)c2ccccc12
178 µM | O=C(NO)N/N=C/c1ccc2c(c1)OCCO2
477 µM | O=C(NO)N/N=C/c1c[nH]c2ccccc12
48.1 µM | O=C(NO)N/N=C/c1ccc(OCc2ccccc2)cc1
10.1 µM | O=C(NO)N/N=C/c1cc(Br)ccc1O
208 µM | N#Cc1ccc(/C=N/NC(=O)NO)cc1
369 µM | COc1cccc(/C=N/NC(=O)NO)c1
30.1 µM | COc1ccc(OC)c(/C=N/NC(=O)NO)c1
42.7 µM | O=C(NO)N/N=C/c1ccc(-c2ccccc2)cc1
60.2 µM | COc1ccc(/C=N/NC(=O)NO)c(O)c1
32.2 µM | CC(C)c1ccc2occ(/C=N/NC(=O)NO)c(=O)c2c1
39.5 µM | O=C(NO)N/N=C/c1cccc(C(F)(F)F)c1
891 µM | Cc1cccc(/C=N/NC(=O)NO)n1
282 µM | NNC(=O)NO
7.2 µM | O=C(NO)N/N=C/c1cc(Br)cc(Br)c1O
131 µM | O=C(NO)N/N=C/c1ccc(O)cc1O
821 µM | O=C(NO)N/N=C/c1cc([N+](=O)[O-])cc([N+](=O)[O-])c1O
37.7 µM | COc1cc(Br)cc(/C=N/NC(=O)NO)c1O
446 µM | CN(C)c1ccc(/C=N/NC(=O)NO)cc1
607 µM | O=C(NO)N/N=C/c1cccnc1
80.4 µM | O=C(NO)N/N=C/c1cccc(I)c1
28.2 µM | O=C(NO)N/N=C/c1coc2c(Cl)cc(Cl)cc2c1=O
4.7 µM | O=C(NO)N/N=C/c1cc(I)cc(I)c1O
91.4 µM | COc1cc(O)c(/C=N/NC(=O)NO)c(OC)c1

SMILES | IC50
O=C(NO)N/N=C/c1ccc(O)c(O)c1O | 2.7 µM
Cc1c2ccccc2c(/C=N/NC(=O)NO)c2ccccc12 | 4.4 µM
O=C(NO)N/N=C/c1ccc([N+](=O)[O-])s1 | 10.6 µM
O=C(NO)N/N=C/c1cc(Cl)cc(Cl)c1O | 6.5 µM
NNC(N)=O [HYDRAZINECARBOXAMIDE] | > 2190 µM
